Compound activity deposited in PubChem by several laboratories.
An excerpt weighted towards active compounds, which were near 4.8% of everything screened.
Efflux pump mplx – inhibitors of Candida efflux pumps in yeast, primary screen, S. cerevisiae, Nile Red, multiplex; S. cerevisiae Candida pump triplex; inhibition, % at 10 µM; 0.44% of 330,000 active;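 active = plate passing quality check with inhibition over a set limit, or well fluorescence over plate mean plus 4 SD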;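 note: Nile Red retained in pooled yeast measured as flow cytometry median fluorescence; higher means more Nile Red kept so more efflux inhibition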
WT yeast gro inh – growth inhibition of WT strain, primary screen, mitochondrial fusion inhibitor project, WT and mutant strains, chemical genetic; 2.1% of 190,000 active; inhibition, % at 10 µM; mitochondrial fusion phenotypic screen; AID 1362, 2008; in the data active = inhibition above about 58%; tested in S. cerevisiae
CSC inhib – cancer stem cell viability inhibitors, primary screen, luminescence. 1.1% of 300,000 active. AID 2717, 2010. cancer stem cell-like cells viability. inhibition, % at 7.5 µM; in the data active = inhibition above about 75%; inconclusive = no clear call, values can overlap the other calls; tested in HMLE shEcad cells
Beta cell apopt – inhibitors of cytokine-induced beta cell apoptosis, primary screen, luminescence | INS-1E cytokine-induced death, ATP luminescence, 48 h; percent of positive-control rescue, neutral wells zero | protection from apoptosis, % (test concentration not listed) | 0.8% of 300,000 active | AID 435005, 2010;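 active = Every replicate reaches about 75%, or at least half do and their mean reaches it too, limit read from the data; inconclusive = At least half of replicates reach the limit but their mean does not; inactive = Under half of replicates reach the limit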;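 note: higher means more ATP so stronger rescue from cytokine killing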
T cruzi inh – inhibitors of intracellular T. cruzi growth, primary screen, luminescence, NIH3T3 host cells | T. cruzi beta-gal in NIH3T3, 90 h | inhibition, % (concentration not given with the values) | 1.4% of 300,000 active | AID 1885, 2009;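 active = mean inhibition across valid replicates above about 55%, limit read from the data; inconclusive = mean below that limit but half or more replicates reach it; inactive = mean below it, under half of replicates reach it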;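 note: signal also drops with host cell toxicity which is not excluded here; higher percent means less beta-gal luminescence so fewer parasites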
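System – NIH/3T3 host cells with β-galactosidase reporter T. cruzi · Doses – single 50 nL compound addition per well in DMSO · Reagent – 5000 T. cruzi trypomastigotes/well · Medium – Low-serum DMEM with 2% FBS · Timing – ≥90 h infection period, 3 h prior cell attachment · Evaluation – parasite load inhibition, % · Technique – GalScreen luminescence, 60 min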
SUMO Mot1 rescue – yeast Mot1-301 growth rescue at high temperature, primary screen, SUMOylation pathway inhibitor project, S. cerevisiae, ATP luminescence, 38.5C; S. cerevisiae Mot1-301 growth rescue; percent above DMSO median, 100 means doubled; growth rescue, % at 18.8 µM; 1% of 320,000 active;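 active = every valid replicate shows activation above 250% relative to neutral control wells; inactive = the rest, any valid replicate at or below 250%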
Numbers stand for hits; i = inactive; ? = inconclusive; nt = no result shown; + = active, no number.

SMILES | Efflux pump mplx | WT yeast gro inh | CSC inhib | Beta cell apopt | T cruzi inh | SUMO Mot1 rescue
Cc1cc(C(=O)N/N=C\c2cc(C(C)(C)C)ccc2O)n[nH]1 | i | nt | i | i | i | i
O=C(COC(=O)CSCC(=O)N1CCCCC1)Nc1ccc(Cl)cc1 | i | i | i | i | i | 338.1
NC(N)=N/N=C/c1ccccc1 | i | i | nt | nt | 62 | i
Cc1nn(Cc2c(F)c(F)c(F)c(F)c2F)c(C)c1NC(=O)c1ccc(COc2ccc(Cl)cc2Cl)o1 | i | i | i | i | 67 | i
O=C1CCCc2ccccc2N1Cc1ccc(Cl)cc1Cl | i | i | i | i | i | i
COc1ccc(OCc2cc(C(=O)NC3CCc4ccccc43)no2)c(Cl)c1 (configuration not stated) | i | nt | i | i | i | i
Cc1cc(C)nc(NC(=O)CSc2nc3ccccc3s2)n1 | i | i | i | i | i | i
COc1ccccc1Sc1nc(-c2ccccn2)ncc1OC | i | i | i | i | i | i
CC1=NOC(=O)/C1=C\c1ccc(-c2ccc(Br)cc2)o1 | nt | 75 | nt | nt | i | nt
Cc1cccc(Cc2cnc(N3C(=N)SC(C)C3=O)s2)c1 (configuration not stated) | i | i | i | i | 68.1 | i
O=C1CN(C(=O)COc2c(F)c(F)cc(F)c2F)c2ccccc2N1 | i | nt | nt | i | i | i
CCc1nnc(NC(=O)CN2CCN(c3ccccc3F)CC2)s1 | i | i | i | i | i | i
O=C(CCCCCn1c(SCc2ccncc2)nc2ccccc2c1=O)NCc1ccco1 | i | i | nt | i | i | i
Cc1ccc(S(=O)(=O)CC(=O)N(C)C)cc1 | i | i | i | i | i | i
CCCNC(=O)C1(CC2CC(c3ccccc3)=NO2)CCN(C(=O)C2CCCC2)CC1 (configuration not stated) | i | nt | i | i | nt | i
NC(=O)NOCc1ccccc1 | i | i | i | i | i | i
CC1CCN(Cc2c(C(=O)N/N=C/c3ccccc3O)nnn2-c2nonc2N)CC1 | i | nt | nt | 95 | ? | i
Nc1c(C(=O)CSc2ncccn2)c(=O)[nH]c(=O)n1C1CC1 | i | nt | nt | i | nt | i
Cc1ccc(N2C(=O)N(Cc3ccccc3C)c3ccccc3S2(=O)=O)cc1 | i | i | i | i | i | i
Clc1ccc2nnnc(-c3ccccc3)c2c1 | i | i | 98.6 | 99.1 | i | i
Cc1cc(OCC(=O)Nc2ccc(S(=O)(=O)NC3=NCCCCC3)cc2)c(C(C)C)cc1Cl | i | i | 85 | i | i | i
COc1ccccc1NC(=O)CN1CCN(CC(=O)Nc2ccc(Cl)c(C(F)(F)F)c2)CC1 | nt | i | nt | nt | nt | nt
CN1CCN(c2ccccc2NC(=O)COc2ccc(Br)cc2)CC1 | i | i | i | i | i | i
Oc1ccc(Nc2nc(N3CCCC3)c3ccccc3n2)cc1 | i | i | nt | 99 | 59 | i
O=C(NCCc1cnc[nH]1)c1ccc(-c2ccccc2)cc1 | i | nt | i | i | 60 | i
SMILES | Efflux pump mplx | WT yeast gro inh | CSC inhib | Beta cell apopt | T cruzi inh | SUMO Mot1 rescue
Clc1ccc(-c2csc3ncnc(N4CCc5ccccc5C4)c23)cc1 | i | 65 | i | i | i | i
Cc1ccc(Nc2nc(N3CCOCC3)c3ccccc3n2)cc1 | i | i | i | i | i | i
Cc1ccc(S(=O)(=O)Nc2ccc(N=Nc3ccc(O)cc3)cc2)cc1 | i | 70.8 | i | i | i | i
C[C@]1(C(=O)NCCCNc2ncc(C(F)(F)F)cc2Cl)C=C[C@@H](Cc2ccccc2)N1C(=O)c1ccccc1 | nt | 75 | i | i | i | i
CCCCNC(=O)c1ccc(N2CCOCC2)c(NS(=O)(=O)c2ccc(OC)cc2)c1 | i | i | i | i | i | i
Cc1cccc(NC(=S)NC2CCCC2)n1 | i | 72 | i | i | i | i
O=c1c(Cl)c2oc3ccccc3nc-2c2ccccc12 | i | i | i | 86 | i | i
CN(C)CCCN(C(=O)c1ccc2c(c1)CCCC2)c1nc2c(F)cccc2s1 | i | i | i | i | 58 | i
O=C(c1ccco1)N1CCCN(Cc2nc(-c3ccc4c(c3)OCO4)no2)CC1 | i | i | i | i | i | i
